“And” between values parts separate entries of the source, which are not always exact repeats. Identical values can stand only once.
How the values were obtained:
[1] = test system: L1210; experiment: Antitumor activity against lymphoid leukemia L1210 cell implanted in mice was measured by %T/C on a 1-9 day schedule; type: functional, Mus musculus
[2] = Percent ability of compound to produce DNA interstrand cross-links was determined by the ethidium fluorescence assay at 6 hr and compared with antileukemic property; type: functional; design: concentration or dose not given beside the values
Method in brief: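 λ-DNA (1.0 A260 unit) was incubated with 5 mM compound in 50 mM potassium phosphate pH 7.2 at 37 °C. Aliquots went into 20 mM potassium phosphate pH 11.8, 0.4 mM EDTA and 0.5 µg/mL ethidium, were heated at 96 °C for 3 min and rapidly cooled. Fluorescence relative to control ×100 gives % DNA molecules with ≥1 interstrand cross-link; accuracy about ±2%.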

[3] = test system: L1210; experiment: Antitumor activity against lymphoid leukemia L1210 cell implanted in mice was measured by mean survival of mice expressed as treated/control at a dosage of 200 mg/kg (16.4/16.9); type: functional, Mus musculus
Method in brief: (§1)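 L1210 leukemia cells (10^5) implanted intraperitoneally in mice on day 0. Compounds were suspended in saline plus Tween 80 and injected intraperitoneally within 5 min of preparation, following Cancer Chemotherapy National Service Center specifications; dose is given per day. Read-outs were weight change from day 0 to 5 (treated vs control), survivors on day 5, mean survival time treated/control, and %T/C.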

[4] = test system: L1210; experiment: Antitumor activity against lymphoid leukemia L1210 cell implanted in mice was measured by wt.change of treated mice minus wt. change of control mice at 200 mg/kg from day 0-5 (-1.1/1.4); type: functional, Mus musculus; method in brief: as §1
[5] = test system: L1210; experiment: Antitumor activity against lymphoid leukemia L1210 cell implanted in mice was measured by %T/C at a dosage of 200 mg/kg; type: functional, Mus musculus; method in brief: as §1
[6] = Compound was evaluated for its ability to exhibit alkylating property toward DNA at 5 mM in 180 min; type: functional
Method in brief: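 Alkylation was measured with PM2 covalently closed circular DNA (1.2 A280 units, 90% CCC) and 5 mM agent in 200 µL at 37 °C. Aliquots were taken into 20 mM potassium phosphate pH 11.8, 0.4 mM EDTA and 0.5 µg/mL ethidium, heated at 96 °C for 4 min, then rapidly cooled. Fluorescence loss relative to control gives the extent of alkylation.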

[7] = test system: L1210; experiment: Antitumor activity against lymphoid leukemia L1210 cell implanted in mice was measured by number of survivors on day 5 at a dosage of 200 mg/kg (6/6); type: functional, Mus musculus; method in brief: as §1
[8] = test system: L1210; experiment: Antitumor activity against lymphoid leukemia L1210 cell implanted in mice was measured by %T/C at a dosage of 1.3 mg/kg; type: functional, Mus musculus
[9] = test system: L1210; experiment: Antitumor activity against lymphoid leukemia L1210 cell implanted in mice was measured by wt.change of treated mice minus wt. change of control mice at 1.3 mg/kg from day 0-5 (-2.9/0.3); type: functional, Mus musculus
[10] = test system: L1210; experiment: Antitumor activity against lymphoid leukemia L1210 cell implanted in mice was measured by mean survival of mice expressed as treated/control at a dosage of 1.3 mg/kg (25.3/9.6); type: functional, Mus musculus
[11] = test system: L1210; experiment: Antitumor activity against lymphoid leukemia L1210 cell implanted in mice was measured by number of survivors on day 5 at a dosage of 1.3 mg/kg (6/6); type: functional, Mus musculus
[12] = test system: L1210; experiment: Antitumor activity against lymphoid leukemia L1210 cell implanted in mice was measured by %T/C at a dosage of 1 mg/kg; type: functional, Mus musculus
[13] = test system: L1210; experiment: Antitumor activity against lymphoid leukemia L1210 cell implanted in mice was measured by mean survival of mice expressed as treated/control at a dosage of 1 mg/kg (12.3/10.5); type: functional, Mus musculus
[14] = test system: L1210; experiment: Antitumor activity against lymphoid leukemia L1210 cell implanted in mice was measured by wt.change of treated mice minus wt. change of control mice at 200 mg/kg from day 0-5 (-4.4/1.4); type: functional, Mus musculus; method in brief: as §1
[15] = test system: L1210; experiment: Antitumor activity against lymphoid leukemia L1210 cell implanted in mice was measured by mean survival of mice expressed as treated/control at a dosage of 200 mg/kg (14.9/9.8); type: functional, Mus musculus; method in brief: as §1
[16] = test system: Mus musculus; experiment: Antitumor activity against lymphoid leukemia L1210 cell implanted in mice was measured by number of survivors on day 5 at a dosage of 0.9 mg/kg (6/6); type: functional
[17] = test system: Mus musculus; experiment: Antitumor activity against lymphoid leukemia L1210 cell implanted in mice was measured by mean survival of mice expressed as treated/control at a dosage of 0.9 mg/kg (15.6/11.1); type: functional
[18] = test system: Mus musculus; experiment: Antitumor activity against lymphoid leukemia L1210 cell implanted in mice was measured by %T/C at a dosage of 0.9 mg/kg; type: functional
[19] = test system: Mus musculus; experiment: Antitumor activity against lymphoid leukemia L1210 cell implanted in mice was measured by wt.change of treated mice minus wt. change of control mice at 0.9 mg/kg from day 0-5 (-1.4/0.4); type: functional
[20] = test system: L1210; experiment: Antitumor activity against lymphoid leukemia L1210 cell implanted in mice was measured by wt.change of treated mice minus wt. change of control mice at 100 mg/kg from day 0-5 (-2.2/1.4); type: functional, Mus musculus; method in brief: as §1
[21] = test system: L1210; experiment: Antitumor activity against lymphoid leukemia L1210 cell implanted in mice was measured by mean survival of mice expressed as treated/control at a dosage of 100 mg/kg (15.4/9.7); type: functional, Mus musculus; method in brief: as §1
[22] = test system: L1210; experiment: Antitumor activity against lymphoid leukemia L1210 cell implanted in mice was measured by %T/C at a dosage of 100 mg/kg; type: functional, Mus musculus; method in brief: as §1
[23] = test system: L1210; experiment: Antitumor activity against lymphoid leukemia L1210 cell implanted in mice was measured by number of survivors on day 5 at a dosage of 100 mg/kg (6/6); type: functional, Mus musculus; method in brief: as §1

**Q.** Which T/C [1] does the source give for `O=NN(CCCl)C(=O)OCCCSSCCCOC(=O)N(CCCl)N=O` here?
**A.** 136%

**Q.** What about the Activity [2] of the same compound?
**A.** 8% and 25% and 21%

**Q.** With `O=NN(CCSCCO)C(=O)NC1CCCCC1` as the compound, how does the Mean survival [3] read?
**A.** 16.4 time day-1

**Q.** What about the Change in weight [4] of the same compound?
**A.** -1.1 g

**Q.** And the T/C [5]?
**A.** 110%

**Q.** What about the Alkylation [6] of the same compound?
**A.** 96%

**Q.** What about the Activity [2] of the same compound?
**A.** 0%

**Q.** And the Survivals [7]?
**A.** 6

**Q.** Which T/C [8] does the source give for `NC(=O)N(CCCl)N=O` here?
**A.** 263%

**Q.** What about the Change in weight [9] of the same compound?
**A.** -2.9 g

**Q.** And the Alkylation [6]?
**A.** 70%

**Q.** And the Mean survival [10]?
**A.** 25.3 time day-1

**Q.** What about the Activity [2] of the same compound?
**A.** 37%

**Q.** What about the Survivals [11] of the same compound?
**A.** 6

**Q.** Which results are given for `Cc1ccc(S(=O)(=O)N(CCCl)N=O)cc1`?
**A.** T/C [12]: 117%; Activity [2]: 0%; Mean survival [13]: 12.3 time day-1

**Q.** With `CS(=O)(=O)OCCCl` as the compound, how does the Alkylation [6] read?
**A.** 0%

**Q.** Which Activity [2] does the source give for `CC(=O)N(CCCl)N=O` here?
**A.** 44%

**Q.** What does the source list for `O=NN(CCOCCCl)C(=O)NC1CCCCC1`?
**A.** T/C [5]: 152%; Change in weight [14]: -4.4 g; Alkylation [6]: 66%; Mean survival [15]: 14.9 time day-1; Activity [2]: 0%; Survivals [7]: 6

**Q.** For `CCOC(=O)N(CCCl)N=O`, which Survivals [16] is on record?
**A.** 6

**Q.** What about the Mean survival [17] of the same compound?
**A.** 15.6 time day-1

**Q.** And the Activity [2]?
**A.** 12% and 24% and 28%

**Q.** What about the T/C [18] of the same compound?
**A.** 140%

**Q.** What about the Change in weight [19] of the same compound?
**A.** -1.4 g

**Q.** With `CCN(N=O)C(N)=O` as the compound, how does the Alkylation [6] read?
**A.** 53%

**Q.** Which Alkylation [6] does the source give for `Cc1ccc(S(=O)(=O)OCCCl)cc1` here?
**A.** 0%

**Q.** With `O=[N+]([O-])c1ccc(S(=O)(=O)OCCCl)cc1` as the compound, how does the Alkylation [6] read?
**A.** 0%

**Q.** With `O=S(=O)(OCCCl)C(F)(F)F` as the compound, how does the Alkylation [6] read?
**A.** 40%

**Q.** Which results are given for `O=NN(CC[S+]([O-])CCCl)C(=O)NC1CCCCC1` (stereo not given)?
**A.** Change in weight [20]: -2.2 g; Mean survival [21]: 15.4 time day-1; Alkylation [6]: 84%; T/C [22]: 159%; Activity [2]: 0%; Survivals [23]: 6
